Data: ChEMBL document CHEMBL1144746, “Structural simplification of bioactive natural products with multicomponent synthesis. 2. antiproliferative and antitubulin activities of pyrano[3,2-c]pyridones and pyrano[3,2-c]quinolones” (2008)
Active and inactive are the calls of the source. The rule behind the calls is not given here.

Tests used:
HeLa = assay: Antiproliferative activity against human HeLa cells assessed as cell viability after 48 hrs by MTT assay; format: functional
How it was run: (§1)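 Cells plated at 2 × 10^4 cells/mL and allowed to adhere for 24 h, then exposed to compounds for 48 h. MTT reagent (5 mg/mL stock) added for 2 h, formazan dissolved in DMSO, OD read at 490 nm.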

MCF7 = assay: Antiproliferative activity against human MCF7 cells assessed as cell viability after 48 hrs by MTT assay; format: functional; details: MCF7, 48 h; how it was run: as §1
Jurkat [1] = assay: Induction of apoptosis in human Jurkat cells at 5 uM by annexin V/propidium iodide assay; format: functional, cell-based
How it was run: (§2)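 Jurkat cells at 2 × 10^5 cells/mL exposed to compounds, with DMSO control. Exposure was 5 μM for 36 h, 1 μM for 12–60 h, or 48 h across a range of doses. Cells stained with Annexin-V-FITC/propidium iodide in HHB with CaCl2 for 20 min at 37 °C. Flow cytometry gives % Annexin-V-positive cells; four replicates, experiment repeated twice.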

Jurkat [2] = assay: Cell cycle arrest in human Jurkat cells assessed as accumulation at S phase at 1 uM after 24 hrs by flow cytometry; format: functional
How it was run: (§3)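 Cells stained with Vybrant DyeCycle Orange in HHB (1 μL dye per mL) for 30 min at 37 °C in the dark, then analysed by flow cytometry. % relative DNA content ± SD, two independent experiments each in triplicate.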

Bos taurus [3] = species on record: Bos taurus; assay: Inhibition of bovine tubulin polymerization at 25 uM
How it was run: (§4)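 Purified bovine tubulin incubated at 37 °C in buffer with 10% glycerol and 1 mM GTP, each agent in a separate run against a 0.05% DMSO control. Polymerization followed kinetically by fluorescence increase on a plate reader.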

Jurkat [4] = assay: Induction of apoptosis in human Jurkat cells assessed as oligonucleosomal DNA fragments at 1.5 uM after 36 hrs by DNA laddering assay; format: functional, cell-based
How it was run: (§5)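 About 1 × 10^6 Jurkat cells treated for 36 h. Cells lysed in Tris-HCl pH 8/EDTA/0.5% SDS/proteinase K at 55 °C for 60 min, then RNase at 55 °C for 60 min. Cleared lysate run on a 1.5% agarose gel with ethidium bromide at 80 V for about 1 h and viewed under UV.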

Jurkat [5] = assay: Cell cycle arrest in human Jurkat cells assessed as accumulation at G0/G1 phase at 1 uM after 24 hrs by flow cytometry; format: functional; how it was run: as §3
Jurkat [6] = assay: Cell cycle arrest in human Jurkat cells assessed as accumulation at G2/M phase at 1 uM after 24 hrs by flow cytometry; format: functional; how it was run: as §3
Jurkat [7] = assay: Induction of apoptosis in human Jurkat cells assessed as morphological changes after 2 hrs by light microscopy; format: functional, cell-based
How it was run: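 Jurkat cells exposed to compound at 1 μM for 2 h, with 0.1% DMSO as control. Finger-like extensions and shriveling scored by light microscopy.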

Bos taurus [8] = species on record: Bos taurus; assay: Induction of bovine tubulin polymerization at 3 uM relative to control; how it was run: as §4
Jurkat [9] = assay: Induction of apoptosis in human Jurkat cells assessed as oligonucleosomal DNA fragments at 0.4 uM after 36 hrs by DNA laddering assay; format: functional, cell-based; how it was run: as §5
Jurkat [10] = assay: Induction of apoptosis in human Jurkat cells at 100 nM by annexin V/propidium iodide assay
Jurkat [11] = assay: Induction of apoptosis in human Jurkat cells by annexin V/propidium iodide assay; format: functional, cell-based; details: TDE = time-dependent effect; how it was run: as §2

| SMILES | GI50 (HeLa) | GI50 (MCF7) | other results |
| --- | --- | --- | --- |
| Cc1cc2c(c(=O)n1C)C(c1cccc([N+](=O)[O-])c1)C(C#N)=C(N)O2 (stereo not given) | 35000 nM | – | – |
| COc1cc(C2C(C#N)=C(N)Oc3c2c(=O)n(C)c2ccccc32)ccc1O (stereo not given) | 630 nM | 500 nM | – |
| COc1ccc(CCn2c(C)cc3c(c2=O)C(c2cc(OC)c(OC)c(OC)c2)C(C#N)=C(N)O3)cc1OC (stereo not given) | 22700 nM | – | Activity (Jurkat [1]): inactive |
| COc1cc(C2C(C#N)=C(N)Oc3c2c(=O)n(C)c2ccccc32)cc([N+](=O)[O-])c1O (stereo not given) | 630 nM | 710 nM | – |
| Cn1c(=O)c2c(c3ccccc31)OC(N)=C(C#N)C2c1cc(Br)cc(Br)c1 (stereo not given) | 77 nM | 75 nM | – |
| COc1cc(C2C(C#N)=C(N)Oc3c2c(=O)n(C)c2ccccc32)cc(Br)c1OC(C)=O (stereo not given) | 180 nM | 25 nM | – |
| Cn1c(=O)c2c(c3ccccc31)OC(N)=C(C#N)C2c1ccccc1[N+](=O)[O-] (stereo not given) | 5000 nM | 3500 nM | – |
| Cc1cc2c(c(=O)n1C)C(c1ccc(N(C)C)c(Br)c1)C(C#N)=C(N)O2 (stereo not given) | 330 nM | – | Activity (Jurkat [1]): Active |
| COc1cc(C2C(C#N)=C(N)Oc3c2c(=O)n(C)c2ccccc32)cc(OC)c1OC (stereo not given) | 240 nM | 1000 nM | – |
| Cn1c(=O)c2c(c3ccccc31)OC(N)=C(C#N)C2c1cncc(Br)c1 (stereo not given) | 13 nM | 15 nM | – |
| Cn1c(=O)c2c(c3ccccc31)OC(N)=C(C#N)C2c1cccc([N+](=O)[O-])c1 (stereo not given) | 320 nM | 1100 nM | – |
| Cn1c(=O)c2c(c3ccccc31)OC(N)=C(C#N)C2c1ccncc1 (stereo not given) | > 50000 nM | 32000 nM | – |
| COc1cc(C2C(C#N)=C(N)Oc3cc(C)n(C)c(=O)c32)cc(Br)c1O (stereo not given) | 2700 nM | – | Activity (Jurkat [1]): Active |
| COc1cc(C2C(C#N)=C(N)Oc3cc(C)n(C)c(=O)c32)cc(Br)c1OC (stereo not given) | 580 nM | – | Activity (Jurkat [1]): Active |
| COc1cc(C2C(C#N)=C(N)Oc3c2c(=O)n(C)c2ccccc32)cc(Br)c1OC (stereo not given) | 14 nM | 380 nM | Activity (Jurkat [2]): 28%; Activity (Bos taurus [3]): Active; Activity (Jurkat [4]): Active; Activity (Jurkat [5]): 20%; Activity (Jurkat [6]): 49%; Activity (Jurkat [7]): Active |
| Cn1c(=O)c2c(c3ccccc31)OC(N)=C(C#N)C2c1cccc(F)c1 (stereo not given) | 300 nM | 1000 nM | – |
| Cc1cc2c(c(=O)o1)C(c1cccc(Br)c1)C(C#N)=C(N)O2 (stereo not given) | > 100000 nM | – | – |
| CCOc1c(Br)cc(C2C(C#N)=C(N)Oc3cc(C)n(C)c(=O)c32)cc1OC (stereo not given) | 1100 nM | – | Activity (Jurkat [1]): Active |
| COc1cc(C2C(C#N)=C(N)Oc3cc(C)n(C)c(=O)c32)cc(OC)c1OC (stereo not given) | 43300 nM | – | – |
| Cc1cc2c(c(=O)n1C)C(c1ccc(F)c(Br)c1)C(C#N)=C(N)O2 (stereo not given) | 6400 nM | – | Activity (Jurkat [1]): Active |

| SMILES | GI50 (HeLa) | GI50 (MCF7) | other results |
| --- | --- | --- | --- |
| CC(=O)O[C@H]1C(=O)[C@@]2(C)[C@H]([C@H](OC(=O)c3ccccc3)[C@]3(O)C[C@H](OC(=O)[C@H](O)[C@@H](NC(=O)c4ccccc4)c4ccccc4)C(C)=C1C3(C)C)[C@]1(OC(C)=O)CO[C@@H]1C[C@@H]2O | – | – | Activity (Bos taurus [8]): Active; Activity (Jurkat [9]): Active |
| Cc1cc2c(c(=O)n1C)C(c1ccc(C(C)C)cc1)C(C#N)=C(N)O2 (stereo not given) | > 100000 nM | – | Activity (Jurkat [1]): inactive |
| Cn1c(=O)c2c(c3ccccc31)OC(N)=C(C#N)C2c1ccc(Cl)c(Cl)c1 (stereo not given) | 300 nM | 2500 nM | – |
| Cn1c(=O)c2c(c3ccccc31)OC(N)=C(C#N)C2c1ccco1 (stereo not given) | 22000 nM | 35000 nM | – |
| Cn1c(=O)c2c(c3ccccc31)OC(N)=C(C#N)C2c1cccc(Br)c1 (stereo not given) | 740 nM | 3 nM | – |
| COc1cc(C2C(C#N)=C(N)Oc3cc(C)n(C)c(=O)c32)cc(Br)c1OC(C)=O (stereo not given) | 3500 nM | – | Activity (Jurkat [1]): Active |
| Cn1c(=O)c2c(c3ccccc31)OC(N)=C(C#N)C2c1ccccc1 (stereo not given) | 390 nM | 3380 nM | – |
| COc1ccc(C2C(C#N)=C(N)Oc3c2c(=O)n(C)c2ccccc32)cc1Br (stereo not given) | 410 nM | 500 nM | – |
| Cn1c(=O)c2c(c3ccccc31)OC(N)=C(C#N)C2c1cccnc1 (stereo not given) | 2000 nM | > 50000 nM | – |
| Cn1c(=O)c2c(c3ccccc31)OC(N)=C(C#N)C2c1c(Cl)cccc1Cl (stereo not given) | > 50000 nM | 36000 nM | – |
| Cn1c(=O)c2c(c3ccccc31)OC(N)=C(C#N)C2c1cccc(Cl)c1Cl (stereo not given) | 1800 nM | > 50000 nM | – |
| Cc1cc2c(c(=O)n1C)C(c1ccc(Cl)c(Cl)c1)C(C#N)=C(N)O2 (stereo not given) | 18300 nM | – | Activity (Jurkat [1]): inactive |
| Cc1ccc(C2C(C#N)=C(N)Oc3c2c(=O)n(C)c2ccccc32)o1 (stereo not given) | 3900 nM | 5100 nM | – |
| Cn1c(=O)c2c(c3ccccc31)OC(N)=C(C#N)C2c1ccc(F)c(Br)c1 (stereo not given) | 270 nM | 810 nM | – |
| Cc1cc2c(c(=O)n1C)C(c1cccc(Br)c1)C(C#N)=C(N)O2 (stereo not given) | 6500 nM | – | Activity (Jurkat [1]): Active |
| Cn1c(=O)c2c(c3ccccc31)OC(N)=C(C#N)C2c1cc(Br)c(O)c(Br)c1 (stereo not given) | 270 nM | 430 nM | – |
| Cn1c(=O)c2c(c3ccccc31)OC(N)=C(C#N)C2c1cccc(Cl)c1 (stereo not given) | 150 nM | 2200 nM | – |
| COc1cc(C2C(C#N)=C(N)Oc3c2c(=O)n(C)c2ccccc32)cc(Br)c1O (stereo not given) | 47 nM | 390 nM | Activity (Jurkat [10]): Active; Activity (Jurkat [2]): 22%; Activity (Bos taurus [3]): Active; Activity (Jurkat [11]): tde; Activity (Jurkat [4]): Active; Activity (Jurkat [5]): 27%; Activity (Jurkat [6]): 47%; Activity (Jurkat [7]): Active |
| COc1ccc(C2C(C#N)=C(N)Oc3c2c(=O)n(C)c2ccccc32)cc1O (stereo not given) | > 50000 nM | > 50000 nM | – |
| COc1cc([C@@H]2c3cc4c(cc3[C@H](O)[C@H]3COC(=O)[C@H]23)OCO4)cc(OC)c1OC | – | – | Activity (Bos taurus [3]): Active |
